Data on 44 molecules can be found in ChEMBL document CHEMBL4765370, “Design, synthesis, and biological evaluation of aryl piperazines with potential as antidiabetic agents via the stimulation of glucose uptake and inhibition of NADH:ubiquinone oxidoreductase” (Eur J Med Chem, 2020).

The subject of one series is C2C12. As to the kind of experiment: Induction of glucose uptake in mouse C2C12 cells assessed as [3H]2-deoxyglucose uptake preincubated for 16 hrs followed by followed by [3H]2-deoxyglucose addition and measured after 10 mins by liquid scintillation counting method. It is filed as functional. In short, it runs like this:
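C2C12 mouse myoblasts were grown in high-glucose DMEM with 10% FBS. At 80% confluence they were differentiated into myotubes with 2% horse serum. Myotubes were exposed to compound (10 µM) for 16 h in medium with 0.1% horse serum, then washed with KRB pH 7.4 and given 1 µCi/mL [3H]-2-deoxyglucose for 10 min at 37 °C. After ice-cold washes and 0.1% SDS lysis, scintillation counts were normalised to BCA protein. Results are fold change vs DMSO, mean ± SEM, one-way ANOVA.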

Series [1] can be described thus: Inhibition of NADH:ubiquinone oxidoreductase in rat liver mitochondria incubated for 3 mins.
Series [2] in a line: Apparent permeability in MDCK-MDR1 cells at 10 uM after 30 mins by LC-MS/MS analysis. Format: ADME, cell-based, Canis lupus familiaris. The conditions noted are these: dog. In short, it runs like this: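 Test article was taken from a 10 mM DMSO stock and diluted in DMEM to a final 10 µM donor solution, with 10 µM propranolol as internal standard. It was applied to hMDR1-MDCK monolayers on filters. Transfer to the receiver compartment was measured over 30 min in both directions, apical-to-basolateral and basolateral-to-apical. Quantification was by LC-MS/MS, n = 3.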

As to `O=C(O)CCCc1cccs1`, the “fold change (FC)” value in the series on C2C12 is 1.16.
With `O=C(CCC(=O)N1CCN(c2ccc(C(F)(F)F)cn2)CC1)c1cccs1`, the “fold change (FC)” value with C2C12 came to 1.22.
As for `O=C(CCCc1cccs1)N1CCN(c2ccccc2)CC1`, the “fold change (FC)” value with C2C12 stood at 0.96. This molecule also showed a half-maximal inhibitory concentration (IC50) in series [1] of 133 µM.
`CN1CCN(C(=O)CCCc2cccs2)CC1`: the “fold change (FC)” value with C2C12 is 0.84. The IC50 in series [1] was 161 µM.
Regarding `O=C(CCCc1cccs1)N1CCN(c2ccc(C(F)(F)F)c(Cl)n2)CC1`, the “fold change (FC)” value in the series with C2C12 was determined as 1.22.
The same measure, in the same setting: the value for `O=C(c1cccs1)N1CCN(c2ccc(C(F)(F)F)cc2)CC1` was 0.93.
Same read-out and setting: the value for `O=C(CCCc1cn[nH]c1)N1CCN(c2ccc(C(F)(F)F)cc2)CC1` was 1.35.
Still for that read-out and setting: the value for `O=C(CCCc1cccs1)N1CCN(c2ncc(C(F)(F)F)cc2Cl)CC1` was 1.13; that for `O=C(CCCCCc1cccs1)N1CCN(c2ccc(C(F)(F)F)cc2)CC1` was 1.33; that for `COC(=O)CCCc1cccs1` was 1.09.
With `Cc1ccc(N2CCN(C(=O)CCCc3cccs3)CC2)cc1`, the “fold change (FC)” value in the series with C2C12 worked out at 1.
As for `O=C(CCC(=O)N1CCN(c2ncc(C(F)(F)F)cc2Cl)CC1)c1cccs1`, the “fold change (FC)” value with C2C12 amounted to 1.26.
For the molecule `FC(F)(F)c1ccc(N2CCN(CCCCc3cccs3)CC2)cc1`, the “fold change (FC)” value with C2C12 is 1.36.
Consider `O=C(CCCc1cccs1)N1CCN(c2ccc(C(F)(F)F)cc2Br)CC1`, for which the “fold change (FC)” value in the series on C2C12 turned out to be 1.02.
Still for that read-out and setting: to `O=C(CCCc1cccs1)N1CCC(c2ccccc2)CC1` belongs 1.25; to `O=C(CCCc1cccs1)N1CCN(c2ccc(C(F)(F)F)cn2)CC1`, 1.
Consider `O=C(CCSc1cccs1)N1CCN(c2ncc(C(F)(F)F)cc2Cl)CC1`, for which the “fold change (FC)” value with C2C12 was found to be 1.31.
Still for that read-out and setting: the value for `CCCCCCCC(=O)N1CCN(c2ccc(C(F)(F)F)cc2)CC1` was 1.38.
Consider `O=C(CCCc1cccs1)N1CCN(c2ccc([N+](=O)[O-])cc2)CC1`, for which the “fold change (FC)” value in the series with C2C12 stood at 1.06. This molecule also yielded a 50% inhibitory concentration (IC50) in series [1] of 17 µM.
As for `O=C(CCCc1cccs1)N1CCN(c2ccc(F)cc2)CC1`, in the series with C2C12, the “fold change (FC)” value worked out at 1.16.
Same read-out and setting: to `O=C(CCCc1cccs1)NNc1ccc(C(F)(F)F)cc1` belongs 1.24.
On the same count and under the same terms, to `Nc1ccc(N2CCN(C(=O)CCCc3cccs3)CC2)cc1` belongs 1.32; to `CCCCC(=O)N1CCN(c2ccc(C(F)(F)F)cc2)CC1`, 1.28.
For `O=C(CCCc1cccs1)Nc1ccc(C(F)(F)F)cc1`, in the series with C2C12, the “fold change (FC)” value was 1.11. This molecule yielded an IC50 in series [1] of 92 µM.
The like results for `O=C(CCCCc1ccccc1)N1CCN(c2ccc(C(F)(F)F)cc2)CC1` were, in that order, 1.95 and 6 µM.
Take `O=C(CCCc1cccs1)N1CCN(c2ccccc2C(F)(F)F)CC1`: in the series on C2C12, the “fold change (FC)” value was found to be 0.85.
Still for that read-out and setting: the value for `COC(=O)CCCCCCCC(=O)N1CCN(c2ccc(C(F)(F)F)cc2)CC1` was 1.08; that for `CC(=O)N1CCN(c2ccc(C(F)(F)F)cc2)CC1` was 1.43.
Still for that read-out and setting: the value for `O=C(Cc1cccs1)N1CCN(c2ccc(C(F)(F)F)cc2)CC1` was 1.33.
As for `O=C(CCCCc1cccs1)N1CCN(c2ccc(C(F)(F)F)cc2)CC1`, in the series with C2C12, the “fold change (FC)” value was found to be 1.78. Moreover, the IC50 in series [1] came out at 60 µM.
For the molecule `O=C(O)CCCCCCCC(=O)N1CCN(c2ccc(C(F)(F)F)cc2)CC1`, the “fold change (FC)” value in the series on C2C12 turned out to be 1.38.
On the same count and under the same terms, the value for `O=C(CCC(=O)N1CCN(c2ccc(C(F)(F)F)cc2)CC1)c1cccs1` was 1.19.
Still for that read-out and setting: the value for `O=C(CCc1cccs1)N1CCN(c2ccc(C(F)(F)F)cc2)CC1` was 1.09.
For `O=C(CCSc1cccs1)N1CCN(c2ccc(C(F)(F)F)cc2)CC1`, the “fold change (FC)” value in the series with C2C12 came to 2.14. The same molecule yielded a half-inhibitory concentration (IC50) in series [1] of 14 µM.
`O=C(CCC(=O)N1CCC(c2ccc(C(F)(F)F)cc2)CC1)c1cccs1`: in the series with C2C12, the “fold change (FC)” value is 1.31.
Take `O=C(CCCc1cccs1)N1CCN(c2ccc(C(F)(F)F)cc2Cl)CC1`: the “fold change (FC)” value with C2C12 worked out at 1.58. In addition, the half-maximal inhibitory concentration (IC50) in series [1] was found to be 46 µM.
In the case of `O=C(CCCc1cccs1)N1CCN(C2CCCCC2)CC1`, the “fold change (FC)” value in the series with C2C12 was 1.29.
Regarding `O=C(CCCc1cccs1)N1CCC(c2ccc(C(F)(F)F)cc2)CC1`, the “fold change (FC)” value in the series on C2C12 was determined as 2.14. The molecule also yielded an IC50 in series [1] of 15 µM.
Take `O=C(CCCc1cccs1)N1CCN(c2cc(C(F)(F)F)cc(C(F)(F)F)c2)CC1`: in the series with C2C12, the “fold change (FC)” value turned out to be 1.42.
On to `FC(F)(F)c1cnc(N2CCNCC2)c(Cl)c1`, for which the “fold change (FC)” value in the series on C2C12 stood at 1.16.
The same measure, in the same setting: to `COCCNC(=O)CCCCCCCC(=O)N1CCN(c2ccc(C(F)(F)F)cc2)CC1` belongs 2.35.
Turning to `CN1CCN(c2ncc(C(F)(F)F)cc2Cl)CC1`, the “fold change (FC)” value in the series on C2C12 is 0.92. The 50% inhibitory concentration (IC50) in series [1] was determined as 67 µM.
Regarding `O=C(CCc1ccco1)N1CCN(c2ccc(C(F)(F)F)cc2)CC1`, the “fold change (FC)” value with C2C12 amounted to 1.11.
In the case of `CC(C)NCC(O)COc1cccc2ccccc12` (centres undefined) [PROPRANOLOL], the apparent permeability coefficient (Papp) at 0.5 h, 10 µM in series [2] is 21.8 ×10⁻⁶ cm/s.
